Laboratory results as given in the RNAGym collection of RNA variant scans (doi:10.1126/science.aae0568).
This sample holds only a part of the variants without activity.

B1: tRNA (parent)
chain: GUUCCGUUGGCGUAAUGGUAACGCGUCUCCCUCCUAAGGAGAAGACUGCGGGUUCGAGUCCCGUACGGAACG

Variants of: B1
Test: yeast fitness relative to wild type (ratio to wild type); higher = fitter; tRNA-Arg(CCU), competitive growth, 37 C, YPD
In short: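 For this measurement, the tRNA-Arg(CCU) gene was varied by chemical synthesis at a 3% per-site mutation rate across 69 sites, and each variant was placed at the native genomic locus in Saccharomyces cerevisiae. The pooled strains went through a 24-hour competition in YPD at 37°C in six parallel replicates, with amplicons from start and end populations read by 100-nucleotide paired-end sequencing. Darwinian fitness relative to wild type followed from the change in each genotype's frequency. Genotypes needed ≥ 100 starting reads, and estimates < 0.5 were set to 0.5.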

Variant	yeast fitness
GUUCCGUUGGCGUAAUGGUCACGCGUCUCCCUCCUAAGGAGAAGACUGCGGGUUCGAGUCCCGUAGGGAACG [A20C C66G]	0.766
GUUCCGUUGGCGUAAUGGUUACGCGUGUCGCUCCUAAGGAGAGGACUGCGGGUUCGAGUCCCGUCCGCAACG [A20U C27G C30G A43G A65C G68C]	≤ 0.5
GUUCCGUUGGAGCGAUGGUAACGCGUCUCCCUCCUAAGGAGAACAAUGGGGGUUCGAGUCCCGUACGGAACG [C11A U13C A14G G44C C46A C49G]	≤ 0.5
GUUCCGUUGGCGCAAUGGUAACGCGUCUCCUUCUUAAGGGGAAGACAGCGGGUUCGAGUCCCGUACGGAACG [U13C C31U C34U A40G U47A]	≤ 0.5
GUUCCAUUGGCGUAAUGGUAACACGUCUCCCUCCUAAGGAGGAGAUUGCGGGUUGGAGUCCCGUACGGAACG [G6A G23A A42G C46U C55G]	0.522
GUCCCGUUGGAGUAAUGGUAACGCGUCUCCAUCCUAAGGAGGAGACUGCGGGUUCGAGUCCCGUACGCAACG [U3C C11A C31A A42G G68C]	≤ 0.5
GUUCCGUUGCCGUAAUGGUAACGCGUCUCCUUCCGAAGGAGAAGACUGCGGGUUCGAGUCCCGUACGGAACG [G10C C31U U35G]	≤ 0.5
GUUCCGUUGGCAUAAUGGUAACGCGUCUCCCUCCUAAAGAGAAGACUGCGGGUUCCAGUCCAGUCCGGAACG [G12A G38A G56C C62A A65C]	≤ 0.5
GUUCCGUUGGCGUAAUGCUAACGCGUGUCCCUCCUAAGGAGAAGAAUGCGGGUUCGAAACCCGUACGGAACG [G18C C27G C46A G58A U59A]	≤ 0.5
GUUCCGUUGGCGUAAUGGUAACGUGUCUCCCGCCUAAGGAGAAGACUGCGGGUUCAAGUCCCGUACGGAACG [C24U U32G G56A]	0.53
GUUCCAUUGGCGUAAUGGUAACGCGUCUCCCUCCUAAGGAGAAGACUGCAGGGUCGAGUCCCGUACGGGACG [G6A G50A U53G A69G]	≤ 0.5
GUUCCGUUGGCGUAAUGGUAACGCGUCUCCCUCCUAAGGAGAAGACUGCGGGUUCGAGUCCCGUACGAACCG [G68A A70C]	0.861
GUUCCGUUGGCGUAAUGGUAACGCGUCUCCCUCCCUAGGUGAAGACUGCGGGUUUGCGUCCCGUACGGAACG [U35C A36U A40U C55U A57C]	0.865
GUUCCGUUGGAGUAAUGGUAACGUGUCUCCCGCCUAAGGUGAAGACUGCGGGUUCGAGUCCCGGACGGAACG [C11A C24U U32G A40U U64G]	≤ 0.5
GCUCCGUUGGCGUAAUGGUAACGCGUCUCCCCCCUAAGGCGAAGACUACGGGUUCGAGUCCCGUACGGAACG [U2C U32C A40C G48A]	0.551
GUUCCGUUGGCGUAGUGGUAACGCGUCUCCCUCCUAAGGAGAAGACCGCGGGUUCGAGUCCCGUACGGCACG [A15G U47C A69C]	0.754
GUUCCGUUGGCGUAAUGGUAACACGUCUCACUCCUAGGGAGAAGACUGCGGGUUCGAGUCCCGUAUGGAACG [G23A C30A A37G C66U]	0.539
GUUCCGUUGGGGUAAUGGUAACGCGUCUCUCUCCUAAGGACAAGACUGCAGGUUCGAGUCCCGUACCGAACG [C11G C30U G41C G50A G67C]	≤ 0.5
GUUCCGUUAGCGUAAUGGUAACGCGUCUCCCUCCUAAGGAGAAGACUGCGGGUUGGAGUCCCGUCCGGAACG [G9A C55G A65C]	≤ 0.5

Variant	yeast fitness
GUUCCGUUGGGGUAAUGGUAACGCGUCACCCUCCUAAGGAGAAGACUGCGGGUUCGAGUCCCGUAUGGAUCG [C11G U28A C66U A70U]	≤ 0.5
GUUCCGGAGGCGUAAUGGUAACGCGUCUCCCCCCUAAGGAGAAGACUGCGCGUUCGAGUUUUGUACGGAACG [U7G U8A U32C G51C C60U C61U C62U]	0.599
GUUCCGUUGGCGUAAUGGUAACGCGUCUCCCCCCUAAGCAGAAGACUGCGGGUUCGAGUCUCGUACGGAACG [U32C G39C C61U]	≤ 0.5
GUUCCGUUGGCGUAAUGGUAACGCGAGUCCGUCCUAACGAGAAGACUGCGGGUUCGAGUCCCGUACGGAACG [U26A C27G C31G G38C]	≤ 0.5
GUUCCGUUGGCGUAAUGGUAGCGCGUCUCCCUCCUAAGGAGAAGACUGCGGGUACGAGUCCUGUGCGAAACG [A21G U54A C62U A65G G68A]	≤ 0.5
GUUCUGUUGGCGUAAUGGUAUCGCGUCUCCCUUCUAAGGAGAAGACUGCGGGUUCGAGUCCUGUACGGACCG [C5U A21U C33U C62U A70C]	≤ 0.5
GUUCCGUUGGCGUAAUGGUAACGCGUCUCCCUCCUAAGGAGAAGACUGUGGGUUCGAGUCCUGUACGGUACG [C49U C62U A69U]	0.948
GUUCCGUCGGCGUAAUGGUAACGCGUCUCGCUCCUAAGGAGAAGACUGCGGGCUCGAGUAACGUAGGGAACG [U8C C30G U53C C60A C61A C66G]	≤ 0.5
GUUCCGUUGGCGUAAUGGUAACGCGUCUCCCUCCUAAGGAGAAGACUGCGGGUUCGAGUCCCGUACGCAACG [G68C]	0.968
GUUCCGUUGGCCUAAUGGUAACGCGUCUCCCUCCUAAGGAGAAGACUGCGGAUUCGAGUCCCGUACGGAACG [G12C G52A]	0.745
GUUCCGUUGGCGAAAUGGUAACGCGUCUACGUCCUAAGGAGAAGACUGCGGGUUCGAGUCCCGUACGGAACG [U13A C29A C31G]	0.524
GUUCCGUUGGCGUAAUGGUAACGUGUCUCCCUCCUAAGGAGAAGACUGCGGGUUAGAGGCCCGUCCGGAACG [C24U C55A U59G A65C]	≤ 0.5
GUUCCGUUGGAGUAAUGGUAACGCGUCCCCCUCCUAAGGAGAAGACUGCGGGUUCGAGUCCCGUACGGUACG [C11A U28C A69U]	≤ 0.5
GUUCCGUUGGCGGAAUGGUAACGCGUCUCCCUCCUACGGAGAAGACUGCGGGUUCGAGUCCCGUACGGAGCG [U13G A37C A70G]	0.539
GUUCCGUUGGCGUAAUGGUAACGCGUCUCCCUCCCAAGGAGAAGACUGCGGGUUCGAGUCCCGUACGGCACG [U35C A69C]	0.943
GUUCCGUUGGCGUAAUGGUAACGCGUCUCUCUCCUAAGCAGAAGACUGCGGGAUCGAGUCCCGUACGGAACG [C30U G39C U53A]	≤ 0.5
GUUCCGUUGGCGUAAUGGUAACGCGUCUCCCUCGUAAGGAGAAGACUGCGGGUUAGAGUCCCGUACGAAACG [C34G C55A G68A]	≤ 0.5
GUUCCGUUGGCGUAAUGGUAAGGCGUCUCCCUCCUAAGGAGAUGAGUGCGGGUUCGAGUCCCGUACGGAACG [C22G A43U C46G]	≤ 0.5
GUUACGAUGGCGUAAUGGUAACGCGUCUCCAUCCUAAGGAGAAGACUGCGGGUUCGAGUCCCGUACGGAACG [C4A U7A C31A]	0.678
